Activity calls are given as the source filed them. No cut-off for these calls is given here.
Assays:
Escherichia coli [1] = test: Induction of bacteriolysis in Escherichia coli DH5[alpha] assessed as induction of morphological changes at 100 uM by scanning electron microscopy; format: functional, organism-based
Cryptococcus neoformans [2] = test: Induction of cell membrane permeabilization in Cryptococcus neoformans var. grubii at 0.5 mM after 2 hrs by […] cell NMR spectroscopy; format: functional, organism-based
Cryptococcus neoformans [3] = test: Induction of cell death in Cryptococcus neoformans var. grubii at 0.5 mM after 2 hrs by […] cell NMR spectroscopy; format: functional, organism-based
Cryptococcus neoformans [4] = test: Induction of cell membrane permeabilization in Cryptococcus neoformans var. grubii assessed as release of metabolites at 0.5 mM after 2 hrs by […] cell NMR spectroscopy; format: functional, organism-based
Escherichia coli [5] = test: Antimicrobial activity against Escherichia coli DH5[alpha] incubated for 4 hrs by microdilution broth assay; format: functional
In short: (§1)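 Bacteria grown in nutrient broth at 310K. Mid-log cells washed thrice and resuspended in 10 mM phosphate buffer pH 7.4 at 10^5 CFU/mL. Exposed to peptide 1–100 µM for 4 h at 310K, then medium added and grown overnight with shaking. Growth read at A630, normalized to 10 µM polymyxin B control. MIC90% is the concentration giving 90% growth inhibition; triplicates.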

Pseudomonas aeruginosa = test: Antimicrobial activity against Pseudomonas aeruginosa incubated for 4 hrs by microdilution broth assay; format: functional; in short: as §1
Klebsiella pneumoniae = test: Antimicrobial activity against Klebsiella pneumoniae incubated for 4 hrs by microdilution broth assay; format: functional; in short: as §1
Salmonella typhi = test: Antimicrobial activity against Salmonella typhi Ty2 incubated for 4 hrs by microdilution broth assay; format: functional, Salmonella enterica subsp. enterica serovar Typhi str. Ty2; conditions: Salmonella enterica
Staphylococcus aureus = test: Antimicrobial activity against Staphylococcus aureus incubated for 4 hrs by microdilution broth assay; format: functional; in short: as §1
Candida albicans [6] = test: Antimicrobial activity against Candida albicans incubated for 4 hrs by microdilution broth assay; format: functional
In short: as §1, with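 “Yeasts” for “Bacteria”, “YPDU” for “nutrient broth”, “301K.” for “310K.”, “301K,” for “310K,”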

Cryptococcus neoformans [7] = test: Antimicrobial activity against Cryptococcus neoformans var. grubii incubated for 4 hrs by microdilution broth assay; format: functional
In short: as §1, with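 “Yeasts” for “Bacteria”, “YPDU” for “nutrient broth”, “301K.” for “310K.”, “301K,” for “310K,”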

Candida albicans [8] = test: Antimicrobial activity against Candida albicans assessed as induction of microbial killing in presence of 150 mM NaCl measured after overnight recovery by microdilution broth assay; format: functional
In short: (§2)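 Washed mid-log cells in 10 mM phosphate buffer pH 7.4 with 150 mM NaCl, 10^5 CFU/mL; C. albicans grown in YPDU. Peptide 1–100 µM, 4 h at 301K, then medium added and grown overnight with shaking; A630 read. Polymyxin B 10 µM positive control; percent killing reported as MIC50%; triplicates.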

Cryptococcus neoformans [9] = test: Antimicrobial activity against Cryptococcus neoformans var. grubii assessed as induction of microbial killing in presence of 150 mM NaCl measured after overnight recovery by microdilution broth assay; format: functional; in short: as §2
Erythrocyte = test: Hemolytic activity in human erythrocytes at 1 to 200 uM after 4 hrs by; format: ADME, cell-based
In short: (§3)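 Fresh EDTA-anticoagulated human blood; erythrocytes washed thrice in PBS pH 7.4, 2×10^8 cells/mL, mixed with equal volume of peptide up to 200 µM, shaken at 310K for 1 h and 4 h. Supernatant absorbance at 414 nm measured, normalized to 2% Triton X-100 as 100% lysis; triplicates.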

[10] = Hemolytic activity in human erythrocytes assessed as heme release at 1 to 200 uM after 4 hrs by; format: ADME, cell-based, Erythrocyte; conditions: read-out: Activity; in short: as §3
HEK293 [11] = test: Toxicity in HEK293 cells assessed as reduction in cell viability at 2 to 100 uM incubated for 24 hrs by MTT assay; format: cell-based; conditions: human, hek293, 24 h
In short: (§4)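 HEK-293 cells kept in DMEM with 10% FBS and 1% penicillin/streptomycin, 310K, 5% CO2. Seeded at 10^4 cells/well and grown overnight, then exposed to peptide 0–100 µM for 24 h. MTT at 0.3 mg/mL for 3 h, formazan dissolved in DMSO, read at 570 nm; triplicates.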

HEK293 [12] = test: Toxicity in HEK293 cells assessed as reduction in cell viability at =>100 uM incubated for 24 hrs by MTT assay; format: cell-based; conditions: human, hek293, 24 h; in short: as §4
Lipid bilayer [13] = test: Induction of cell permeabilization in calcein-entrapped 3:1 DOPE/DOPG large unilamellar vesicles by calcein leakage assay
In short: (§5)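 LUVs of DOPE/DOPG 3:1 loaded with 70 mM calcein in 10 mM Tris pH 7.4, extruded through 100-nm filters, free dye removed by spin column. Liposomes at 20 µM in 10 mM Tris, 100 mM NaCl pH 7.4, 298K. Peptide added stepwise; emission at 520 nm read 5 min after each addition. Leakage = (F−Fo)/(FT−Fo)×100, with 0.1% Triton X-100 as FT; triplicates.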

Lipid bilayer [14] = test: Induction of cell permeabilization in calcein-entrapped 3:1 DOPE/DOPG large unilamellar vesicles at 30 uM by calcein leakage assay; in short: as §5
Lipid bilayer [15] = test: Induction of cell permeabilization in calcein-entrapped 3:1 DOPE/DOPG large unilamellar vesicles at 1 to 50 uM by calcein leakage assay; in short: as §5
Escherichia coli [16] = test: Induction of bacteriolysis in Escherichia coli DH5[alpha] assessed as induction of cell wall shrinkage at 1 to 5 times MIC90 by scanning electron microscopy; format: functional, organism-based
Escherichia coli [17] = test: Induction of bacteriolysis in Escherichia coli DH5[alpha] assessed as induction of intracellular material leakage at 1 to 5 times MIC90 by scanning electron microscopy; format: functional, organism-based
Escherichia coli [18] = test: Induction of bacteriolysis in Escherichia coli DH5[alpha] assessed as induction of distorted cell morphology at 1 times MIC90 by scanning electron microscopy; format: functional, organism-based
Escherichia coli [19] = test: Induction of bacteriolysis in Escherichia coli DH5[alpha] assessed as induction of dents and membrane blebbing at 1 times MIC90 by scanning electron microscopy; format: functional, organism-based
Escherichia coli [20] = test: Induction of bacteriolysis in Escherichia coli DH5[alpha] assessed as induction of non-uniform cell debris with leaked intracellular material at 5 times MIC90 by scanning electron microscopy; format: functional, organism-based
Cryptococcus neoformans [21] = test: Induction of cell membrane permeabilization in Cryptococcus neoformans var. grubii at 0.5 mM by […] cell NMR spectroscopy; format: functional, organism-based
Cryptococcus neoformans [22] = test: Induction of cell death in Cryptococcus neoformans var. grubii at 0.5 mM after 1 hr by […] cell NMR spectroscopy; format: functional, organism-based
Cryptococcus neoformans [23] = test: Induction of cell membrane permeabilization in Cryptococcus neoformans var. grubii assessed as release of metabolites at 0.5 mM by […] cell NMR spectroscopy; format: functional, organism-based
[24] = Binding affinity to SDS by circular dichroism spectroscopy
In short: (§6)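 Far-UV CD, 250–190 nm, 1-mm quartz cuvette, 100 nm/min, 0.5 nm interval, 3 scans averaged, 298K. Peptide at 25 µM final in deionized water or with 30 mM SDS or DPC micelles.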

[25] = Binding affinity to DPC micelle by circular dichroism spectroscopy; in short: as §6
[26] = Binding affinity to d25-SDS micelles by 1H NMR spectroscopy
[27] = Binding affinity to SDS micelle in presence of MnCl2 by PRE NMR spectroscopy
[28] = Binding affinity to DPC micelle in presence of MnCl2 by PRE NMR spectroscopy
Lipid bilayer [29] = test: Induction of cell permeabilization in calcein-entrapped 3:1 DOPE/DOPG large unilamellar vesicles at 50 uM measured over period of 7200 secs by calcein leakage assay
In short: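 Calcein-loaded 3:1 DOPE/DOPG LUVs, 20 µM in 10 mM Tris, 100 mM NaCl pH 7.4, exposed to 50 µM peptide. Emission at 520 nm followed over time at 298K, with a liposome-only control monitored for 2 h.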

## H-LKLLRKL-OH
Escherichia coli [1]
  Activity: inactive
Cryptococcus neoformans [2]
  Activity: inactive
Cryptococcus neoformans [3]
  Activity: inactive
Cryptococcus neoformans [4]
  Activity: inactive

## H-LKWLKKL-NH2
Escherichia coli [5]
  MIC90: 50 µM
Pseudomonas aeruginosa
  MIC90: 50 µM
Klebsiella pneumoniae
  MIC90: 50 µM
Salmonella typhi
  MIC90: 15 µM
Staphylococcus aureus
  MIC90: 50 µM
Candida albicans [6]
  MIC90: 50 µM
Cryptococcus neoformans [7]
  MIC90: 25 µM
Candida albicans [8]
  MIC50: 50 µM
Cryptococcus neoformans [9]
  MIC50: 50 µM
Erythrocyte
  Activity: Non-Toxic
[10]
  hemolysis at 4 h, up to 200 µM: < 10%
HEK293 [11]
  Activity: Non-Toxic
HEK293 [12]
  Activity: < 10%
Lipid bilayer [13]
  Activity: Dose-dependent effect
Lipid bilayer [14]
  Activity: 27%
Lipid bilayer [15]
  Activity: 37%
Escherichia coli [16]
  Activity: Active
Escherichia coli [17]
  Activity: Active
Escherichia coli [18]
  Activity: Active
Escherichia coli [19]
  Activity: Active
Escherichia coli [20]
  Activity: Active
Cryptococcus neoformans [21]
  Activity: Active
Cryptococcus neoformans [22]
  Activity: Active
Cryptococcus neoformans [23]
  Activity: Active
[24]
  Activity: inactive
[25]
  Activity: inactive
[26]
  Activity: Active
[27]
  Activity: Active
[28]
  Activity: inactive

## H-LRWLRRL-NH2
Escherichia coli [5]
  MIC90: 10 µM
Pseudomonas aeruginosa
  MIC90: 10 µM
Klebsiella pneumoniae
  MIC90: 15 µM
Salmonella typhi
  MIC90: 7.5 µM
Staphylococcus aureus
  MIC90: 50 µM
Candida albicans [6]
  MIC90: 50 µM
Cryptococcus neoformans [7]
  MIC90: 15 µM
Candida albicans [8]
  MIC50: 25 µM
Cryptococcus neoformans [9]
  MIC50: 25 µM
Erythrocyte
  Activity: Non-Toxic
[10]
  hemolysis at 4 h, up to 200 µM: < 10%
HEK293 [11]
  Activity: Non-Toxic
HEK293 [12]
  Activity: < 10%
Lipid bilayer [13]
  Activity: Dose-dependent effect
Lipid bilayer [14]
  Activity: 45%
Lipid bilayer [29]
  Activity: Active
Lipid bilayer [15]
  Activity: 57%
Escherichia coli [16]
  Activity: Active
Escherichia coli [17]
  Activity: Active
Escherichia coli [18]
  Activity: Active
Escherichia coli [19]
  Activity: Active
Escherichia coli [20]
  Activity: Active
Cryptococcus neoformans [21]
  Activity: Active
Cryptococcus neoformans [22]
  Activity: Active
Cryptococcus neoformans [23]
  Activity: Active
[24]
  Activity: inactive
[25]
  Activity: inactive
[26]
  Activity: Active
[27]
  Activity: inactive
[28]
  Activity: inactive

Reference: ChEMBL document CHEMBL4145677, “Insights into the Mechanism of Antimicrobial Activity of Seven-Residue Peptides” (J Med Chem, 2018)
